Data taken from article PMC4828293 (Bioorganic & medicinal chemistry, 2015).
Entries after “also recorded” stand apart in the source; their conditions may differ. Like-named read-outs stand apart in the source and are kept apart here.

What was measured:
SK-OV-3 (ovarian) = assay: SRB cytotoxicity assay, SK-OV-3; assay type: cell-based, human; conditions: SK-OV-3, 48 h, read-out: GI50 (μM) SRB assay SK-OV-3
In short: (§1)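 Serial dilutions of the test compound were added to the cells for 48 h. Cells were then fixed with trichloroacetic acid, washed, dried and stained with sulforhodamine B. The dye was solubilised and read at 540 nm, normalised to 630 nm.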

NCI-H460 (lung) = assay: SRB cytotoxicity assay, NCI-H460; assay type: cell-based, human; conditions: NCI-H460, 48 h, read-out: GI50 (μM) SRB assay NCI-H460
In short: as §1

DU-145 (prostate) = assay: SRB cytotoxicity assay, DU-145; assay type: cell-based, human; conditions: DU-145, 48 h, read-out: GI50 (μM) SRB assay DU-145
In short: as §1

tubulin = assay: Inhibition of [3H]colchicine binding to tubulin; conditions: 1.0 μM tubulin, 5.0 μM [3H]colchicine
[1] = test system: human cancer cell lines [SK-OV-3 (ovarian), NCI-H460 (lung), and DU-145 (prostate)]; assay: SRB cytotoxicity assay, panel of three human cancer cell lines; assay type: cell-based; conditions: read-out: GI50 against two of the three cell lines
In short: as §1

[2] = test system: MDA-MB-231-luc orthotopic human tumor xenografts; assay: In vivo dynamic bioluminescence imaging; parameters: species or system SCID mice
In short: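 Female SCID mice carried orthotopic mammary fat pad tumors grown from […] MDA-MB-231-Luc cells (stable lentiviral firefly luciferase) in 30% Matrigel, used at about 5 mm diameter. Under 2% isoflurane in O2, mice received D-luciferin 120 mg/kg in saline SC at the fore-back neck, and BLI images were taken over 35 min. The test compound (20, 30 or 40 mg/kg), saline, or CA4P 120 mg/kg was given IP immediately after baseline. BLI was repeated with fresh luciferin at 4 and 24 h, and light intensity-time curves were analysed.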

[3] = biological target: purified bovine brain tubulin (Bos taurus, UniProt P81947+Q6B856); conditions: read-out: Inhibition of tubulin polymerization IC50 (μM) ± SD; cited from earlier work
purified bovine brain tubulin, sequence (P81947 whole entry): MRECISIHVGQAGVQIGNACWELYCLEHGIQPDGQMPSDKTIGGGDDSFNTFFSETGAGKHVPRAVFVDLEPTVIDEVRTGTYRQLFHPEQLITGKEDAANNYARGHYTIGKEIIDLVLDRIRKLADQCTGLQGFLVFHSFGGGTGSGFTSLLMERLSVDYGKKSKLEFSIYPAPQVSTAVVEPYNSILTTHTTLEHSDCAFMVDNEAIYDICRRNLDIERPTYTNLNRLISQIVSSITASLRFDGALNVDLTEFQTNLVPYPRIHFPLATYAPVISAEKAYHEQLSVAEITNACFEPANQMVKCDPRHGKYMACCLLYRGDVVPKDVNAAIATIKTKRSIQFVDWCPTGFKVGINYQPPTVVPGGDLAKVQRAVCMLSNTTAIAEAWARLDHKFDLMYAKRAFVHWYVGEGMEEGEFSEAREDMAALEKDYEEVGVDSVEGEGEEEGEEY
purified bovine brain tubulin, sequence (Q6B856 whole entry): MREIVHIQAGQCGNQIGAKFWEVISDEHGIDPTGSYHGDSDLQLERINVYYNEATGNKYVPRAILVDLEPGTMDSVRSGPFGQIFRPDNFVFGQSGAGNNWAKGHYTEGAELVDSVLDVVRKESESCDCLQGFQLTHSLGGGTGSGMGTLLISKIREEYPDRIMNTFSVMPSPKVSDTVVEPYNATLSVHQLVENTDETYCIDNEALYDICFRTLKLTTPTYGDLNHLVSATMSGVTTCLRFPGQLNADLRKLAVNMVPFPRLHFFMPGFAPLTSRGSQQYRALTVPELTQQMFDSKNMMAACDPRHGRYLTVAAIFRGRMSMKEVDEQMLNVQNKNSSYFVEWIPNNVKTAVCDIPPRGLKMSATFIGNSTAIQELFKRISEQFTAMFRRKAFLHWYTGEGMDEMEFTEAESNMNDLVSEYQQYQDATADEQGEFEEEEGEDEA

[4] = test system: breast tumor bearing SCID mice; assay: Acute toxicity in breast tumor bearing SCID mice; assay type: in vivo; conditions: IP administration of saline solutions, doses up to 40 mg/kg

COc1cc(C2=CCCCc3c2ccc(O)c3O)cc(OC)c1OC [Compound 70, 9-(3′,4′,5′-Trimethoxyphenyl)-6,7-dihydro-5H-benzo[7]annulene-3,4-diol]
GI50 (SK-OV-3 (ovarian); Homo sapiens): 0.346 µM
GI50 (NCI-H460 (lung); Homo sapiens): 0.691 µM
GI50 (DU-145 (prostate); Homo sapiens): 1.53 µM

COc1cc(C2=CCCCc3c2ccc(OC)c3OC)cc(OC)c1OC [Compound 35, 3,4-Dimethoxy-9-(3′,4′,5′-trimethoxyphenyl)-6,7-dihydro-5H-benzo[7]annulene]
% Inhibition of colchicine binding ± SD (tubulin; 5 μM inhibitor): 30 ± 4%
% Inhibition of colchicine binding ± SD (tubulin; 50 μM inhibitor): 56 ± 4%
GI50 (SK-OV-3 (ovarian); Homo sapiens): 0.277 µM
GI50 (NCI-H460 (lung); Homo sapiens): 0.593 µM
GI50 (DU-145 (prostate); Homo sapiens): 0.708 µM

COc1ccc2c(c1OP(=O)(O)O)CCCC=C2c1cc(C(F)(F)F)cc(C(F)(F)F)c1 [Compound 74, 9-(3′,5′-Bis(trifluoromethyl)phenyl)-3-methoxy-6,7-dihydro-5H-benzo[7]annulen-4-yl disodium phosphate]
GI50 (SK-OV-3 (ovarian); average of n ≥ 3): 17.2 µM
GI50 (NCI-H460 (lung); average of n ≥ 3): 16.3 µM
GI50 (DU-145 (prostate); average of n ≥ 3): 17.5 µM

COc1ccc(/C=C\c2cc(OC)c(OC)c(OC)c2)cc1O [CA4, combretastatin A-4, reference compound]
% Inhibition of colchicine binding ± SD (tubulin; 1 μM inhibitor): 84 ± 3%
GI50 (SK-OV-3 (ovarian); Homo sapiens): 0.00455 µM
GI50 (NCI-H460 (lung); Homo sapiens): 0.00223 µM
GI50 (DU-145 (prostate); Homo sapiens): 0.00327 µM

COc1ccc2c(c1OC)CCCC=C2c1ccc(OC)c(OC)c1OC [Compound 61, 3,4-Dimethoxy-9-(2′,3′,4′-trimethoxyphenyl)-6,7-dihydro-5H-benzo[7]annulene]
GI50 (SK-OV-3 (ovarian); Homo sapiens): 6.96 µM
GI50 (NCI-H460 (lung); Homo sapiens): 10.5 µM
GI50 (DU-145 (prostate); Homo sapiens): 26.2 µM

COc1ccc2c(c1C)CCCC=C2c1cc(OC)c(OC)c(OC)c1 [Compound 30, 3-Methoxy-4-methyl-9-(3′,4′,5′-trimethoxyphenyl)-6,7-dihydro-5H-benzo[7]annulene]
% Inhibition of colchicine binding ± SD (tubulin; 5 μM inhibitor): 65 ± 0.6 (5 μM) %
GI50 (SK-OV-3 (ovarian); Homo sapiens): 0.33 µM
GI50 (NCI-H460 (lung); Homo sapiens): 0.422 µM
GI50 (DU-145 (prostate); Homo sapiens): 0.644 µM

CCCc1c(OC)ccc2c1CCCC=C2c1cc(OC)c(OC)c(OC)c1 [Compound 32, 3-Methoxy-4-propyl-9-(3′,4′,5′-trimethoxyphenyl)-6,7-dihydro-5H-benzo[7]annulene]
GI50 (SK-OV-3 (ovarian); Homo sapiens): 2.96 µM
GI50 (NCI-H460 (lung); Homo sapiens): 3.32 µM
GI50 (DU-145 (prostate); Homo sapiens): 6.03 µM

COc1ccc2c(c1OC)CCCC=C2c1cc(C(F)(F)F)cc(C(F)(F)F)c1 [Compound 34, 9-(3′,5′-Bis(trifluoromethyl)phenyl)-3,4-dimethoxy-6,7-dihydro-5H-benzo[7]annulene]
GI50 (SK-OV-3 (ovarian); Homo sapiens): 31.1 µM
GI50 (NCI-H460 (lung); Homo sapiens): 25.5 µM
GI50 (DU-145 (prostate); Homo sapiens): 52.1 µM

COc1ccc2c(c1O)CCCC=C2c1cc(C(F)(F)F)cc(C(F)(F)F)c1 [Compound 65, 9-(3′,5′-Bis(trifluoromethyl)phenyl)-3-methoxy-6,7-dihydro-5H-benzo[7]annulen-4-ol]
% Inhibition of colchicine binding ± SD (tubulin; 5 μM inhibitor): 8.5 ± 4%
% Inhibition of colchicine binding ± SD (tubulin; 50 μM inhibitor): 37 ± 5%
GI50 (SK-OV-3 (ovarian); Homo sapiens): 4.81 µM
GI50 (NCI-H460 (lung); Homo sapiens): 4.39 µM
GI50 (DU-145 (prostate); Homo sapiens): 4.92 µM

COc1ccc2c(c1)CCCC=C2c1ccc(OC)c(OC)c1OC [Compound 62, 3-Methoxy-9-(2′,3′,4′-trimethoxyphenyl)-6,7-dihydro-5H-benzo[7]annulene]
% Inhibition of colchicine binding ± SD (tubulin; 1 μM inhibitor): 36 ± 5%
% Inhibition of colchicine binding ± SD (tubulin; 5 μM inhibitor): 69 ± 3%
GI50 (SK-OV-3 (ovarian); Homo sapiens): 0.0432 µM
GI50 (NCI-H460 (lung); Homo sapiens): 0.12 µM
GI50 (DU-145 (prostate); Homo sapiens): 0.0562 µM

CCc1c(OC)ccc2c1CCCC=C2c1cc(OC)c(OC)c(OC)c1 [Compound 31, 4-Ethyl-3-methoxy-9-(3′,4′,5′-trimethoxyphenyl)-6,7-dihydro-5H-benzo[7]annulene]
GI50 (SK-OV-3 (ovarian); Homo sapiens): 0.568 µM
GI50 (NCI-H460 (lung); Homo sapiens): 0.763 µM
GI50 (DU-145 (prostate); Homo sapiens): 1.51 µM
GI50 [1]: < 1000 nM

COc1ccc2c(c1O)CCCC=C2c1ccc(OC)c(OC)c1OC [Compound 71, 3-Methoxy-9-(2′,3, ′4′-trimethoxyphenyl)-6,7-dihydro-5H-benzo[7]annulen-4-ol]
GI50 (SK-OV-3 (ovarian); average of n ≥ 3): 3.53 µM
GI50 (NCI-H460 (lung); average of n ≥ 3): 4.24 µM
GI50 (DU-145 (prostate); average of n ≥ 3): 7.54 µM

COc1ccc2c(c1OC)CCCC=C2c1ccccc1 [Compound 28, 3,4-Dimethoxy-9-phenyl-6,7-dihydro-5H-benzo[7]annulene]
GI50 (SK-OV-3 (ovarian); Homo sapiens): 32.7 µM
GI50 (NCI-H460 (lung); Homo sapiens): 37.5 µM
GI50 (DU-145 (prostate); Homo sapiens): 89.3 µM

COc1ccc(C2=CCCCc3c2ccc(OC)c3OC)cc1 [Compound 36, 3,4-Dimethoxy-9-(4′-methoxyphenyl)-6,7-dihydro-5H-benzo[7]annulene]
GI50 (SK-OV-3 (ovarian); Homo sapiens): 20.5 µM
GI50 (NCI-H460 (lung); Homo sapiens): 33.4 µM
GI50 (DU-145 (prostate); Homo sapiens): 48.3 µM

Oc1ccc2c(c1O)CCCC=C2c1cc(C(F)(F)F)cc(C(F)(F)F)c1 [Compound 66, 9-(3′,5′-Bis(trifluoromethyl)phenyl)-6,7-dihydro-5H-benzo[7]annulene-3,4-diol]
GI50 (SK-OV-3 (ovarian); Homo sapiens): 16.8 µM
GI50 (NCI-H460 (lung); Homo sapiens): 25 µM
GI50 (DU-145 (prostate); Homo sapiens): 21.8 µM

COc1ccc2c(c1)CCCC=C2c1cc(OC)c(OC)c(OC)c1 [Compound 29, 3-Methoxy-9-(3′,4′,5′-trimethoxyphenyl)-6,7-dihydro-5H-benzo[7]annulene]
% Inhibition of colchicine binding ± SD (tubulin; 1 μM inhibitor): 37 ± 5%
% Inhibition of colchicine binding ± SD (tubulin; 5 μM inhibitor): 72 ± 0.8%
GI50 (SK-OV-3 (ovarian); Homo sapiens): 0.0516 µM
GI50 (NCI-H460 (lung); Homo sapiens): 0.0527 µM
GI50 (DU-145 (prostate); Homo sapiens): 0.0619 µM

COc1ccc2c(c1O)CCCC=C2c1ccccc1 [Compound 64, 3-Methoxy-9-phenyl-6,7-dihydro-5H-benzo[7]annulen-4-ol]
GI50 (SK-OV-3 (ovarian); Homo sapiens): 0.557 µM
GI50 (NCI-H460 (lung); Homo sapiens): 0.652 µM
GI50 (DU-145 (prostate); Homo sapiens): 4.4 µM
GI50 [1]: < 1000 nM

COc1ccc(/C=C\c2cc(OC)c(OC)c(OC)c2)cc1OP(=O)(O)O [CA4P, combretastatin A-4P, reference compound]
GI50 (SK-OV-3 (ovarian); average of n ≥ 3): 0.00119 µM
GI50 (NCI-H460 (lung); average of n ≥ 3): 0.00194 µM
GI50 (DU-145 (prostate); average of n ≥ 3): 0.00323 µM
reduction of BLI signal / light emission ([2]; CA4P 120 mg/kg IP in saline, 4 h): greater than 90%
reduction of BLI signal (remained depressed) ([2]; CA4P 120 mg/kg IP in saline, after 24 h): > 75%
IC50 [3]: > 40 µM

COc1ccc2c(c1O)CCCCC2c1cc(OC)c(OC)c(OC)c1 (centres unmarked) [Compound 72, 2-Methoxy-5-(3′,4′,5′-trimethoxyphenyl)-6,7,8,9-tetrahydro-5H-benzo[7]annulen-1-ol]
% Inhibition of colchicine binding ± SD (tubulin; 1 μM inhibitor): 21 ± 0.9%
% Inhibition of colchicine binding ± SD (tubulin; 5 μM inhibitor): 67 ± 0.6%
GI50 (SK-OV-3 (ovarian); Homo sapiens): 0.408 µM
GI50 (NCI-H460 (lung); Homo sapiens): 0.141 µM
GI50 (DU-145 (prostate); Homo sapiens): 0.57 µM

COc1ccc(C2=CCCCc3c2ccc(OC)c3O)cc1 [Compound 67, 3-Methoxy-9-(4′-methoxyphenyl)-6,7-dihydro-5H-benzo[7]annulen-4-ol]
GI50 (SK-OV-3 (ovarian); Homo sapiens): 18.4 µM
GI50 (NCI-H460 (lung); Homo sapiens): 10.6 µM
GI50 (DU-145 (prostate); Homo sapiens): 8.59 µM

COc1ccc(C2=CCCCc3cc(OC)ccc32)cc1 [Compound 37, 3-Methoxy-9-(4′-methoxyphenyl)-6,7-dihydro-5H-benzo[7]annulene]
GI50 (SK-OV-3 (ovarian); Homo sapiens): 40.7 µM
GI50 (NCI-H460 (lung); Homo sapiens): 57.7 µM
GI50 (DU-145 (prostate); Homo sapiens): 68.7 µM

COc1cc(C2=CCCCc3cc(O)ccc32)cc(OC)c1OC [Compound 68, 9-(3′,4′,5′-Trimethoxyphenyl)-6,7-dihydro-5H-benzo[7]annulen-3-ol]
% Inhibition of colchicine binding ± SD (tubulin; 5 μM inhibitor): 27 ± 5 (5 μM) %
GI50 (SK-OV-3 (ovarian); Homo sapiens): 0.527 µM
GI50 (NCI-H460 (lung); Homo sapiens): 0.647 µM
GI50 (DU-145 (prostate); Homo sapiens): 1.02 µM

COc1cc(C2CCCCc3c2ccc(OC)c3OP(=O)([O-])[O-])cc(OC)c1OC.[Na+].[Na+] (centres unmarked) [Compound 73, 2-Methoxy-5-(3′,4′,5′-trimethoxyphenyl)-6,7,8,9-tetrahydro-5H-benzo[7]annulen-1-yl disodium phosphate]
GI50 (SK-OV-3 (ovarian); average of n ≥ 3): 0.357 µM
GI50 (NCI-H460 (lung); average of n ≥ 3): 0.145 µM
GI50 (DU-145 (prostate); average of n ≥ 3): 0.753 µM
effect on light emission (dynamic BLI) ([2]; 30 mg/kg, 4 h after administration): modest effect
reduction of the emitted BLI signal ([2]; 40 mg/kg IP in saline, 4 h after administration): about 50%
BLI signal recovery ([2]; 20, 30 or 40 mg/kg IP, within 24 h): generally returned to its original level; also recorded: substantial recovery
reduction of BLI signal ([2]; 20 or 30 mg/kg IP in saline, 4 h after administration): modest reduction
acute toxicity over 24 h [4]: no obvious acute toxicity
